This is an account of results in ChEMBL document CHEMBL4334447, “Discovery of 4-Aminoquinoline-3-carboxamide Derivatives as Potent Reversible Bruton's Tyrosine Kinase Inhibitors for the Treatment of Rheumatoid Arthritis” (J Med Chem, 2019).

In brackets after ≈: the same amount, converted by molar mass.

Series [1] is described as follows: Kinetic aqueous solubility of the compound in pH 7.4 phosphate buffered saline incubated for 24 hrs under shaking condition by HPLC analysis. The format is physicochemical. Particulars: read-out: Kinetic_solubility. The procedure, abridged:
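Dry powder shaken 24 h at 25 °C in 0.1 M phosphate buffer, pH 7.4, then filtered through a 0.45 µm membrane. Concentration determined by HPLC against a standard of the compound in DMSO. Mean of three separate assays in triplicate.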

Series [2] in a line: Toxicity in complete freund's adjuvant-induced DBA/1 mouse arthritis model assessed as effect on appetite at 0.2 mg/kg, po qd administered starting from 29 day post-CFA challenge and measured on day 29, 33, 36, 40 and 43. In kind it is organism-based. The following applies: in vivo, 696 h. The method in brief: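 CIA in male DBA/1 mice: intradermal bovine type II collagen in CFA on day 0, collagen II in IFA boost on day 20. Randomized on day 29 and given oral doses once daily (n=6 per group) alongside vehicle and naive groups. Body weights recorded over the study days.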

The target in series [3] is Tyrosine-protein kinase BTK (Homo sapiens, UniProt Q06187). Nature of the series: Reversible inhibition of FAM-labeled peptide binding to full-length human N-terminal GST-tagged BTK (2 to 659 residues) expressed in baculovirus infected Sf21 insect cells at preincubated for 10 mins followed by FAM-labeled peptide addition and measured by off-chip mobility shift assay.

Usually IC50 stands for the concentration at which inhibition is half-maximal.

Sequence of Tyrosine-protein kinase BTK (Q06187 whole entry, the tested form may be a part): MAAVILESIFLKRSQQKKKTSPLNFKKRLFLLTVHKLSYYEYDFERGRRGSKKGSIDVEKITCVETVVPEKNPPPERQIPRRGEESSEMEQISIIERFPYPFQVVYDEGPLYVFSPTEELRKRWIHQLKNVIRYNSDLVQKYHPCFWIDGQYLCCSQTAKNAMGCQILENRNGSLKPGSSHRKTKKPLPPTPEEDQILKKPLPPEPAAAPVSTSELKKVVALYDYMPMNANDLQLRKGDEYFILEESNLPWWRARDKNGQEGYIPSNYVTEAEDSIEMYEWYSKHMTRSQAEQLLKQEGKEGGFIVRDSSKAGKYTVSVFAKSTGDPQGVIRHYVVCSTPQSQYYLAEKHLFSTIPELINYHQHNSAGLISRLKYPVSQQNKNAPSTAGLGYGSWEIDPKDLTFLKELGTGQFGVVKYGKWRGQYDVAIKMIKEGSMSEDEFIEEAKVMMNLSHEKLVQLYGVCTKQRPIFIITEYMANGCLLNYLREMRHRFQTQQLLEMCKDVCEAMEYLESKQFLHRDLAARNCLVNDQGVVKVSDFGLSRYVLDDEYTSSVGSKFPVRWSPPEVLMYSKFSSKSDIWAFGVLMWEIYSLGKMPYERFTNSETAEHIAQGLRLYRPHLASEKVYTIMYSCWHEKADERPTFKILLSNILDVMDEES

As for `Cc1cc2cn[nH]c2cc1-c1cccc2c(N)c(C(N)=O)nnc12`, the solubility kinetic at 24 h in series [1] is less than 0.05 µg/mL.

Take `C[C@@H]1C[C@H]2[C@@H]3CCC4=CC(=O)C=C[C@]4(C)[C@@]3(F)[C@@H](O)C[C@]2(C)[C@@]1(O)C(=O)CO` [DEXAMETHASONE]: in series [2], the Activity entry is listed as “Toxic”.

For `Cc1cc2cn[nH]c2cc1-c1ccc(F)c2c(N)c(C(N)=O)cnc12`, the IC50 in series [3] worked out at 11.6 nM. Further, the solubility kinetic at 24 h in series [1] stood at 5.2 µg/mL (≈ 15.5 µM).

Take `Cc1cc2cn[nH]c2cc1-c1cccc2c(N)c(C(N)=O)cnc12`: the IC50 in series [3] was found to be 72.8 nM. The solubility kinetic at 24 h in series [1] was found to be 10.5 µg/mL (≈ 33.1 µM).
